Active and inactive are the calls of the source. The rule behind the calls is not given here.
Key:
[1] = target: T1, Delta-aminolevulinic acid dehydratase (Escherichia coli (strain K12)) (UniProt P0ACB2); test: Stimulation of Escherichia coli recombinant PBGS using 5-ALA as substrate relative to control
T1 sequence (whole entry): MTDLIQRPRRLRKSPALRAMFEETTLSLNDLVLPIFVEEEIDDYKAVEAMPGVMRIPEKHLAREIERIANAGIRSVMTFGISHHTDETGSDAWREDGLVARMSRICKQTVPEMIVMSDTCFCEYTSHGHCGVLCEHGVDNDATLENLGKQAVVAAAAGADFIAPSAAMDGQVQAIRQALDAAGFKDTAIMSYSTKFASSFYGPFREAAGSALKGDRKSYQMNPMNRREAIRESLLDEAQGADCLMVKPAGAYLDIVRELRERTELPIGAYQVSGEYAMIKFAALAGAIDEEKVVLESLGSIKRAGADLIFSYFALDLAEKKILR
Procedure, shortened: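 E. coli PBGS at 200 nM subunit in 100 mM BTP-HCl pH 8.1 with 1 mM MgCl2, 10 μM ZnCl2, 5 mM DTT and 0.2 mM 5-ALA, 10 min at 36 °C. Porphobilinogen detected with Ehrlich's reagent. EC50 by log(agonist) vs response variable-slope fit.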

[2] = target: Delta-aminolevulinic acid dehydratase (Pseudomonas aeruginosa (strain ATCC 15692 / PAO1 / 1C / PRS 101 / LMG12228)) (UniProt Q59643); test: Stimulation of Pseudomonas aeruginosa PAO1 recombinant PBGS
[3] = target: T2, Delta-aminolevulinic acid dehydratase (Drosophila melanogaster, UniProt Q9VTV9); test: Inhibition of Drosophila melanogaster recombinant PBGS using 5-ALA as substrate
T2 sequence (Q9VTV9 whole entry): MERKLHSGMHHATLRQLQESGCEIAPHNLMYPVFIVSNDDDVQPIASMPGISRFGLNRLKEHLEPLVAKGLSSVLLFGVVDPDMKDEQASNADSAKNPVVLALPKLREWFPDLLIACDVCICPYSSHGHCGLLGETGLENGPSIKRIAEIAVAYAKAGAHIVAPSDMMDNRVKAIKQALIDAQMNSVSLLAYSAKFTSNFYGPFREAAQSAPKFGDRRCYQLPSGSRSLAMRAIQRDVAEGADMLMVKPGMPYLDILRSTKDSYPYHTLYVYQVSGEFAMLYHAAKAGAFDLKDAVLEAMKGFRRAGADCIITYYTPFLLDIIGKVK

[4] = target: Delta-aminolevulinic acid dehydratase (Pseudomonas aeruginosa (strain ATCC 15692 / PAO1 / 1C / PRS 101 / LMG12228)) (UniProt Q59643); test: Stimulation of Pseudomonas aeruginosa PAO1 recombinant PBGS using 5-ALA as substrate at 10 to 1000 uM at pH 8 in presence of 0.1 to 10000 uM MgCl2
[5] = target: Delta-aminolevulinic acid dehydratase (Pseudomonas aeruginosa (strain ATCC 15692 / PAO1 / 1C / PRS 101 / LMG12228)) (UniProt Q59643); test: Inhibition of Pseudomonas aeruginosa PAO1 recombinant PBGS using low 5-ALA level as substrate at 50 to 200 uM by buffer scan assay
[6] = target: Delta-aminolevulinic acid dehydratase (Pseudomonas aeruginosa (strain ATCC 15692 / PAO1 / 1C / PRS 101 / LMG12228)) (UniProt Q59643); test: Inhibition of Pseudomonas aeruginosa PAO1 recombinant PBGS using 0.2 mM 5-ALA as substrate assessed as reduction in Vmax at 50 to 200 uM at pH 7.5 by Michaelis-Menten plot analysis in presence of MgCl2
Procedure, shortened: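 PaPBGS under "standard inhibitory" conditions (100 mM Tris-HCl pH 7.5, 1 mM MgCl2, no KCl). 5-ALA varied for substrate-response curves at several wALADin1 levels; KM and VMAX derived from the fits. Incubation at 36 °C.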

[7] = target: Delta-aminolevulinic acid dehydratase (Pseudomonas aeruginosa (strain ATCC 15692 / PAO1 / 1C / PRS 101 / LMG12228)) (UniProt Q59643); test: Stimulation of Pseudomonas aeruginosa PAO1 recombinant PBGS using 5 mM 5-ALA as substrate assessed as increase in Vmax at 50 to 200 uM at pH 8 by buffer scan assay in presence of 1 mM MgCl2 and 1 to 1000 mM KCl
[8] = target: T3, Delta-aminolevulinic acid dehydratase, chloroplastic (Pisum sativum, UniProt P30124); test: Inhibition of Pisum sativum PBGS using 5-ALA as substrate; parameters: species or system Lathyrus oleraceus
T3 sequence (P30124 whole entry): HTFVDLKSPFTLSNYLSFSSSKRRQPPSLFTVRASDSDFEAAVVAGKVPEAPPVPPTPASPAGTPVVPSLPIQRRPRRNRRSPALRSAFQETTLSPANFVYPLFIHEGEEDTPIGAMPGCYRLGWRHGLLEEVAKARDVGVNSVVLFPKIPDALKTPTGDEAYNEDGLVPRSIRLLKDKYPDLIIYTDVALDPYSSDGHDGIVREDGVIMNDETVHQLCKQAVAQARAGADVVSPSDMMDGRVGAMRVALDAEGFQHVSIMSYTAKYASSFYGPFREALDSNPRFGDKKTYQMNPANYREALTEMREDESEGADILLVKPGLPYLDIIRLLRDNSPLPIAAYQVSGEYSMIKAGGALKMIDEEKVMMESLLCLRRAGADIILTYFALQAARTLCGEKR
Procedure, shortened: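 Pea (P. sativum) PBGS at 300 nM subunit in 100 mM BTP-HCl pH 8.5 with 1 mM MgCl2, 5 mM DTT and 0.2 mM 5-ALA, 15 min at 36 °C. Porphobilinogen detected with Ehrlich's reagent. Activity normalized to 6.7% DMSO control as 100%. IC50 from variable-slope normalized-response fit.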

[9] = target: Delta-aminolevulinic acid dehydratase (Pseudomonas aeruginosa (strain ATCC 15692 / PAO1 / 1C / PRS 101 / LMG12228)) (UniProt Q59643); test: Inhibition of Pseudomonas aeruginosa PAO1 recombinant PBGS using 0.2 mM 5-ALA as substrate at 10 to 10000 uM at pH 7.5 by buffer scan assay in presence of 1 mM MgCl2
[10] = target: T4, Delta-aminolevulinic acid dehydratase (Wolbachia sp. subsp. Brugia malayi (strain TRS), UniProt Q5GSR3); test: Inhibition of C-terminal His-tagged Wolbachia PBGS using 5-ALA as substrate
T4 sequence (Q5GSR3 whole entry): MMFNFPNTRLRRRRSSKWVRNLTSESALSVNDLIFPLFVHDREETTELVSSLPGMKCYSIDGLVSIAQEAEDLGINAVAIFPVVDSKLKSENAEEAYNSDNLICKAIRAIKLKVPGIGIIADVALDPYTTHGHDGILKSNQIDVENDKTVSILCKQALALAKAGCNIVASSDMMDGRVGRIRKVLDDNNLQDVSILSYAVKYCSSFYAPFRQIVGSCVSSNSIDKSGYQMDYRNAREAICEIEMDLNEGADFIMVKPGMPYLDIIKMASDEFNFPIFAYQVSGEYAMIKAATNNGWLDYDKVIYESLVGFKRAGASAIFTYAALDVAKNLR

[11] = target: T5, Delta-aminolevulinic acid dehydratase, chloroplastic (Pisum sativum) (UniProt P30124); test: Inhibition of Pisum sativum PBGS using 5-ALA as substrate at 8 to 2000 uM after 30 mins by nondenaturing PAGE analysis; settings: Lathyrus oleraceus
T5 sequence (whole entry): T3 sequence (P30124 whole entry)

[12] = target: Delta-aminolevulinic acid dehydratase (Pseudomonas aeruginosa (strain ATCC 15692 / PAO1 / 1C / PRS 101 / LMG12228)) (UniProt Q59643); test: Stimulation of Pseudomonas aeruginosa PAO1 recombinant PBGS assessed as stabilization of octameric form at 250 uM at pH 7 to 8.5 by nondenaturing PAGE analysis in presence of Mg2+ and K+
[13] = target: T6, Delta-aminolevulinic acid dehydratase (Wolbachia sp. subsp. Brugia malayi (strain TRS)) (UniProt Q5GSR3); settings: 25 to 2500 uM
T6 sequence (whole entry): T4 sequence (Q5GSR3 whole entry)

[14] = target: Delta-aminolevulinic acid dehydratase (Yersinia enterocolitica W22703, UniProt F4MUJ9); test: Stimulation of Yersinia enterocolitica recombinant PBGS expressed in Escherichia coli using 5-ALA as substrate
Delta-aminolevulinic acid dehydratase (Yersinia enterocolitica W22703, UniProt F4MUJ9), sequence (F4MUJ9 whole entry): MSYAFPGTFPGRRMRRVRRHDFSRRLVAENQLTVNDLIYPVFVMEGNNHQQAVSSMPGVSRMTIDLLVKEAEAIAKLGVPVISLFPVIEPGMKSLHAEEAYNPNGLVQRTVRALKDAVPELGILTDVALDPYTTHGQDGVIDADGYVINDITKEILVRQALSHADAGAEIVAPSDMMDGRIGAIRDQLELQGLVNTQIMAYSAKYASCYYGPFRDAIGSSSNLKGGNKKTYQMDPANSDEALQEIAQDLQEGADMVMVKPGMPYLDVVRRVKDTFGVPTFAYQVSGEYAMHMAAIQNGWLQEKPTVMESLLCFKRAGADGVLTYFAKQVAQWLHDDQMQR

Delta-aminolevulinic acid dehydratase (Pseudomonas aeruginosa (strain ATCC 15692 / PAO1 / 1C / PRS 101 / LMG12228)), sequence (Q59643 whole entry): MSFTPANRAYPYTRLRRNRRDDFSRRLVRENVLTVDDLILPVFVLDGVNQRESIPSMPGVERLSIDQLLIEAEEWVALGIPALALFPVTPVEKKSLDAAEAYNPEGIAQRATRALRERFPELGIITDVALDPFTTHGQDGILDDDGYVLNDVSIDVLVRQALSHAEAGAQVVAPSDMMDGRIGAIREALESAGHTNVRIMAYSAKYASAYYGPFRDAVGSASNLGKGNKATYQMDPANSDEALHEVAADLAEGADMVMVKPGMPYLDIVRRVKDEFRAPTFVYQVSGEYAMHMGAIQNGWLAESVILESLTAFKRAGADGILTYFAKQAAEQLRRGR

Work on O=C(O)c1ccc2c(c1)nc(CCNC(=O)c1cccs1)n2Cc1cccc(C(F)(F)F)c1 yielded an Smax [1] of 120%, an Activity [2] of 20% and an IC50 [3] of 1110 µM. The Activity [4] was “Active”, the inhibition [5] was “Active” and the inhibition [6] was “Active”. The Activity [7] was “Active”, the IC50 [8] was 10.6 µM and the inhibition [9] was “Active”. The IC50 [10] was 11.1 µM, the inhibition [11] was “Active” and the Activity [12] was “Active”. For the same compound, the inhibition [13] was “Active” and the EC50 [14] was 66 µM.
